A selection: hits, their analogues and other compounds. The true share with any hit is near 1.8%.
CHRM4 PAM: positive allosteric modulators of human muscarinic M4 receptor; P08173; CHO-K1 hM4/Gqi5, Fluo-8 calcium fluorescence, ACh EC20; 0% = ACh EC20, 100% = maximal ACh; activation, % at 3 µM; 360,000 compounds, 0.4% hits;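 active = activation above its plate's cutoff, the mean activation of sample wells plus 3 SD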
CHRM4 agonist: CHRM4 agonism in calcium assay; P08173; AID 624127; 360,000 compounds, 0.14% hits; activation, % at 3 µM; CHO-K1 hM4/Gqi5, Fluo-8 calcium fluorescence; vehicle 0%, full acetylcholine response 100%;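 active = activation above the run mean over all test wells plus 3 SD, cut at about 32% in these data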;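 also: peak over basal fluorescence ratio per well then scaled between controls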
M5 ag: CHRM5 agonism in calcium assay. CHO-K1 hM5 cells, Fluo-8 calcium fluorescence; 0% DMSO wells, 100% maximal acetylcholine response. P08912. activation, % at 3 µM. AID 624037. 360,000 compounds, 0.19% hits;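 active = activation above the run's mean over test compounds plus 3 SD, cut at about 23% in these data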;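 also: signal is peak over basal fluorescence ratio across the kinetic read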
Target sequence (P08912 whole entry, looked up): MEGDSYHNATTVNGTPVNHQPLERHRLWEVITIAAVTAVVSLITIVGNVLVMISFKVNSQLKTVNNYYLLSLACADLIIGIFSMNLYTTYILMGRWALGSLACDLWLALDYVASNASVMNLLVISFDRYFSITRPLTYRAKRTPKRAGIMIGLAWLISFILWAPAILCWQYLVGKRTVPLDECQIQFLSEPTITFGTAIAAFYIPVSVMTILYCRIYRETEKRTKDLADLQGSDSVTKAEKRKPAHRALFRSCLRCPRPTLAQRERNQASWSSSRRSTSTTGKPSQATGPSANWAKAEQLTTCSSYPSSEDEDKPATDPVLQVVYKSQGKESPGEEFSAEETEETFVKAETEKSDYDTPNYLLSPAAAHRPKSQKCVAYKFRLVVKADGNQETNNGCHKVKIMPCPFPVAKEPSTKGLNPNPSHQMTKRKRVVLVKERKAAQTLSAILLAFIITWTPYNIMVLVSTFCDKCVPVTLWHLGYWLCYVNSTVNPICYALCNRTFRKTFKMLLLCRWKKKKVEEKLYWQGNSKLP
CHRM5 antagonist: CHRM5 antagonism in calcium assay | inhibition, % at 3 µM | P08912 | 360,000 compounds, 0.59% hits | CHO-hM5 cells, Fluo-8 calcium fluorescence, ACh EC80 | AID 624040;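 active = inhibition above a per-plate cutoff, the mean of that plate's test compounds plus 3 SD, cut at about 27% in these data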
M4 antag: antagonists of human muscarinic M4 receptor (CHRM4) | CHO-hM4 cells, ACh EC80, Fluo-8 calcium fluorescence | inhibition, % at 3 µM | 360,000 compounds, 0.73% hits | AID 624125;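 active = inhibition above its plate's cutoff, the mean inhibition of sample wells plus 3 SD, cut at about 27% in these data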
M5 PAM: CHRM5 positive allosteric modulation; P08912; CHO-K1 hM5, Fluo-8 calcium, ACh EC20 PAM; 0% = ACh EC20, 100% = ACh EC100; activation, % at 3 µM; 360,000 compounds, 0.3% hits; AID 624038;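 active = activation above the run cutoff, the mean activation of all test compounds plus 3 SD, cut at about 18% in these data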
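system = human M5 receptor in CHO-K1 cells | reagent = EC20 acetylcholine as agonist stimulus | compound dosing = single-point, 3 µM nominal | incubation = Fluo-8 loading 80 min at 37 °C plus 30 min room temperature | detection = Fluo-8 calcium dye fluorescence, kinetic read | benchmarks = low control EC20 acetylcholine (0%), high control EC100 acetylcholine (100%)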
A number is an active result; n = inactive.

SMILES	CHRM4 PAM	CHRM4 agonist	M5 ag	CHRM5 antagonist	M4 antag	M5 PAM
COc1ccccc1C1NC(=O)c2ccccc2O1 (stereo unspecified)	n	n	n	n	n	n
Cc1cc(C(=O)NCCc2ccc(Cl)cc2)no1	n	n	n	n	n	n
COCn1c(-c2ccccc2)nc2ccccc21	29	n	n	n	n	n
CCCCN1C(=O)C(CC(=O)NCCCN(C)C)CC(C(=O)N(C)C)=C1C (stereo unspecified)	n	n	n	n	n	n
O=C(NCC1CCCCC1)c1csc([C@@H]2C[C@H](O)[C@@H](CO)O2)n1	n	n	n	n	n	n
Cc1cc(C)cc(N(CC(=O)NC2CCCCC2)C(=O)CCCC(=O)Nc2ccccn2)c1	n	n	n	n	n	n
COc1cccc2c(=O)n(CC(=O)NCCc3ccccc3)ccc12	n	n	n	n	29.5	n
C(=N\Nc1nc(-c2ccccc2)cs1)/c1ccncc1	n	n	n	n	n	n
O=C1CCCCC(=O)N(c2ccccc2)c2ccccc21	n	n	n	n	n	18.2
Cc1cc(/C=N/NC(=O)c2ccsc2)c(C)n1-c1cnccn1	n	n	n	n	n	28.2
Cn1c(-c2ccc3c(c2)OCO3)cnc1NCc1cccc(Cl)c1	n	n	n	n	32.3	n
COc1ccc(NC(=O)COC(=O)C2CCCCC2)c([N+](=O)[O-])c1	n	n	n	n	n	n
O=C(Nc1cccc(C(F)(F)F)c1)C1CCN(S(=O)(=O)c2ccc(N3CCCC3=O)cc2)CC1	n	n	n	37	n	n
CN(c1ccccc1C(=O)Nc1cccc(Br)c1)S(=O)(=O)c1ccccc1	n	n	n	n	n	n
COCCOc1ccc(C(F)(F)F)cc1NC(=O)c1ccccc1	n	n	n	n	n	n
O=C(NCc1ccccc1)c1ccc(CN2CCOCC2)cc1	n	n	n	n	n	n
CCOc1ccc(CCN2C(=S)N([C@@H](Cc3ccc(O)cc3)CN3CCC[C@@H]3CN3C(=S)NC[C@@H]3Cc3ccccc3)C[C@@H]2CC(C)C)cc1	n	n	n	n	n	n
CCC(C)NC(=O)c1cnn2c(C)c3c(nc12)CCCC3 (stereo unspecified)	39	n	n	n	n	n
CCOC(=O)[C@]12CCCC=C1N(Cc1cccc3ccccc13)C(=O)[C@H](CC(=O)NCCCOC)C2	n	n	n	n	n	n
O=C(CSc1nc2ccc(NC(=O)CSc3nnnn3Cc3ccccc3)cc2s1)Nc1ccccc1	n	n	n	n	n	n
Cc1ccc(S(=O)(=O)NNC(=O)C2CCN(Cc3ccccc3)CC2)cc1	n	n	n	53	41	n
N#C/C(=C/c1ccncc1)c1nc2ccccc2s1	n	n	26	30	n	n
Cc1cc(C)c2nc(N(CCCN(C)C)C(=O)c3ccc4c(c3)OCCO4)sc2c1	29	n	n	n	n	n
COc1cccc(OC)c1C(=O)Nc1ccccc1C(=O)N1CCCCCC1	n	n	n	n	n	n
C/C(=N\Nc1ccc(C(F)(F)F)cn1)c1ccncc1	20.9	n	n	n	n	n
SMILES	CHRM4 PAM	CHRM4 agonist	M5 ag	CHRM5 antagonist	M4 antag	M5 PAM
Cc1cccc(C)c1NC(=O)[C@@]1(CC(=O)O)CC(/C=C/c2ccccc2)=NO1	14	n	n	n	n	n
COc1ccc(C(=O)CCc2ccccc2)cc1	n	n	n	n	n	n
CCOC(=O)CC1(C)Oc2cc(Cl)ccc2N1S(=O)(=O)c1ccc(C)cc1 (stereo unspecified)	n	n	n	31	n	n
CC(C)[C@H]1C(=O)Nc2ccccc2N1C(=O)N[C@@H](Cc1ccccc1)C(=O)N[C@H](C(=O)O)c1ccccc1	n	n	n	n	n	n
CC[N+](CC)(CC)CCOc1ccc(/C=C/c2ccccc2)cc1	n	n	n	95.2	27.4	n
COc1ccc(NC(=O)Cc2ccccc2)cn1	n	n	n	n	n	n
Cc1cccc(NC(=O)CNC(=O)CN2CCN(C)CC2)c1C	n	n	n	n	n	n

Source: PubChem (The Scripps Research Institute Molecular Screening Center)
